From ChEMBL document CHEMBL1132488, “On the bioactive conformation of NAN-190 (1) and MP3022 (2), 5-HT(1A) receptor antagonists” (J Med Chem, 1999)
pKi: −log10 of the molar value.

Legend:
[1] = organism: Rattus norvegicus; experiment: Effect on 8-OH-DAPT- induced behavioral syndrome(FT: forepaw treading) by the compound in reserpine pretreated rats at a dose of 32; FT mean score; type: functional
Procedure, shortened: (§1)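 Reserpinized male Wistar rats (reserpine 1 mg/kg sc, 18 h before), groups of 6. Compound given ip in 1% Tween 80 60 min before 8-OH-DPAT 5 mg/kg sc. FBP/FT rated 0–3 at 3, 6, 9, 12 and 15 min after agonist, summed (max 15). Mean ± SEM; Newman–Keuls test; ED50 with range.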

[2] = organism: Rattus norvegicus; experiment: Effect on 8-OH-DAPT- induced behavioral syndrome(FT: forepaw treading) by the compound in reserpine pretreated rats at a dose of 16; FT mean score; type: functional; procedure, shortened: as §1
[3] = organism: Rattus norvegicus; experiment: Induction of behavioral syndrome(FBP: flat body posture) by the compound in reserpine pretreated rats at a dose of 8; FBP mean score; type: functional
Procedure, shortened: (§2)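 Male Wistar rats (260–300 g) were given reserpine 1 mg/kg sc in saline 18 h before testing. Test compound was then given alone ip as a 1% Tween 80 suspension (2 mL/kg). FBP and FT were each scored 0–3 and summed (maximum 15). n=6 per group; mean ± SEM; Newman–Keuls test.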

[4] = organism: Rattus norvegicus; experiment: Induction of behavioral syndrome(FT: forepaw treading) by the compound in reserpine pretreated rats at a dose of 8; FT mean score; type: functional; procedure, shortened: as §2
[5] = organism: Rattus norvegicus; experiment: Effect on 8-OH-DAPT- induced behavioral syndrome(FBP: flat body posture) by the compound in reserpine pretreated rats at a dose of 8; FBP mean score; type: functional; procedure, shortened: as §1
[6] = biological target: T1, 5-hydroxytryptamine receptor 1A (Rattus norvegicus, UniProt P19327); experiment: Ability to displace [3H]8-OH-DPAT from 5-hydroxytryptamine 1A receptor
T1 sequence (P19327 whole entry): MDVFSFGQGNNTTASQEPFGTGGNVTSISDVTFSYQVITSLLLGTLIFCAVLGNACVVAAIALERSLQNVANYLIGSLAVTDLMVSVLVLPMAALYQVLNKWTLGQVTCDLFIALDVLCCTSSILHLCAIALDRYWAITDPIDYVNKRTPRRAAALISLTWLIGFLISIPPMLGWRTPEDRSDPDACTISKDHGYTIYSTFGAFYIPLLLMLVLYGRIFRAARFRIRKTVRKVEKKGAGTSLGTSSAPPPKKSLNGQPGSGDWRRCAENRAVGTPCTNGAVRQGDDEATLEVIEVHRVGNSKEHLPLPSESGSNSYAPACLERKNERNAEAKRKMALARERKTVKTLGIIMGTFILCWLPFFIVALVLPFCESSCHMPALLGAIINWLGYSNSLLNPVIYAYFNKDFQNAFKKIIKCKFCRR
Procedure, shortened: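 Rat hippocampal membranes, [3H]8-OH-DPAT radioligand. Ki from at least three competition experiments, each with 10–14 drug concentrations run in triplicate. Ki calculated with the Cheng–Prusoff equation.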

[7] = system: Rattus norvegicus; experiment: Induction of LLR(lower lip retraction) by the compound in rats at a dose of 4 mg/kg; LLR score; type: functional
Procedure, shortened: (§3)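 Male Wistar rats, groups of 6, given compound alone ip as 1% Tween 80 suspension. Lower incisor visibility scored 0/0.5/1 at 15, 30 and 45 min after dosing, summed (max 3 per rat). Mean ± SEM versus vehicle, Newman–Keuls test; ED50 with range.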

[8] = organism: Rattus norvegicus; experiment: Induction of behavioral syndrome(FBP: flat body posture) by the compound in reserpine pretreated rats at a dose of 32; FBP mean score; type: functional; procedure, shortened: as §2
[9] = system: Rattus norvegicus; experiment: Induction of LLR(lower lip retraction) by the compound in rats at a dose of 8 mg/kg; LLR score; type: functional; procedure, shortened: as §3
[10] = system: Rattus norvegicus; experiment: Induction of LLR(lower lip retraction) by the compound in rats at a dose of 2 mg/kg; LLR score; type: functional; procedure, shortened: as §3
[11] = organism: Rattus norvegicus; experiment: Effect on 8-OH-DAPT- induced behavioral syndrome(FT: forepaw treading) by the compound in reserpine pretreated rats at a dose of 8; FT mean score; type: functional; procedure, shortened: as §1
[12] = organism: Rattus norvegicus; experiment: Induction of behavioral syndrome(FT: forepaw treading) by the compound in reserpine pretreated rats at a dose of 16; FT mean score; type: functional; procedure, shortened: as §2
[13] = organism: Rattus norvegicus; experiment: Dose Inducing behavioral syndrome(FT: forepaw treading) by the compound in reserpine pretreated rats; type: functional
Procedure, shortened: (§4)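 Male Wistar rats (260–300 g), groups of 6, given reserpine 1 mg/kg sc 18 h before test. Compounds given ip as 1% Tween 80 suspension. FBP and FT rated 0–3 in 45-s sessions every 3 min, starting 3 min after dosing. Score summed over 5 periods (max 15 per symptom). Mean ± SEM; Newman–Keuls test.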

[14] = organism: Rattus norvegicus; experiment: Effective dose of the required to induce LLR(lower lip retraction); type: functional; procedure, shortened: as §3
[15] = organism: Rattus norvegicus; experiment: Dose Inducing behavioral syndrome(FBP: flat body posture) by the compound in reserpine pretreated rats; type: functional; procedure, shortened: as §4
[16] = organism: Rattus norvegicus; experiment: Induction of behavioral syndrome(FBP: flat body posture) by the compound in reserpine pretreated rats at a dose of 16; FBP mean score; type: functional; procedure, shortened: as §4
[17] = organism: Rattus norvegicus; experiment: Effect on 8-OH-DAPT- induced behavioral syndrome(FBP: flat body posture) by the compound in reserpine pretreated rats at a dose of 16; FBP mean score; type: functional; procedure, shortened: as §1
[18] = organism: Rattus norvegicus; experiment: Effect on 8-OH-DAPT- induced behavioral syndrome(FBP: flat body posture) by the compound in reserpine pretreated rats at a dose of 32; FBP mean score; type: functional; procedure, shortened: as §1
[19] = organism: Rattus norvegicus; experiment: Induction of behavioral syndrome(FT: forepaw treading) by the compound in reserpine pretreated rats at a dose of 32; FT mean score; type: functional; procedure, shortened: as §2

Work on `O=C1[C@H]2CCCC[C@H]2C(=O)N1CCCCN1CCc2ccccc2C1` yielded an FT mean score [1] of 6, an FT mean score [2] of 7.7 and an FBP mean score [3] of 0.1. It also gave an FT mean score [4] of 0.1, an FBP mean score [5] of 14.6 and a pKi [6] of 7.30. For the same compound, the LLR score [7] was 1.9, the FBP mean score [8] was 3.7 and the LLR score [9] was 2.5. It also gave an LLR score [10] of 1, an FT mean score [11] of 9.8 and an FT mean score [12] of 0.2. For the same compound, the ED50 [13] was 17 mg/kg, the ED50 [14] was 3.9 mg/kg and the ED50 [15] was over 32 mg/kg. For the same compound, the FBP mean score [16] was 2.3, the FBP mean score [17] was 13.3 and the FBP mean score [18] was 11.7. For the same compound, the FT mean score [19] was 0.2.
